{"source": "ChEMBL document CHEMBL1154191", "about": "“Evaluation of spirocyclic 3-(3-fluoropropyl)-2-benzofurans as sigma1 receptor ligands for neuroimaging with positron emission tomography” (J Med Chem, 2009)", "key": {"Brain [1]": {"tested_on": "Brain", "assay": "Biodistribution in CD1 mouse brain assessed per gram of wet tissue at 400 to 600 kBq, iv after 60 mins post-injection by gamma counting", "format": "ADME, organism-based", "conditions": "in vivo, 1 h", "method_in_brief": "(§1)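 Female CD-1 mice (~8-12 weeks, 20-28 g) were fasted 24 h with free water. Conscious mice got 400-600 kBq [¹⁸F] tracer in saline by tail vein. At 5, 30, 60 or 120 min (n=4-5 per time) they were anesthetized, blood and urine sampled, then killed by cervical dislocation. Organs were weighed and γ-counted, giving % ID/g wet tissue.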"}, "Lung": {"tested_on": "Lung", "assay": "Biodistribution in CD1 mouse lung assessed per gram of wet tissue at 400 to 600 kBq, iv after 60 mins post-injection by gamma counting", "format": "ADME, organism-based", "conditions": "in vivo, 1 h", "method_in_brief": "(§2)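 Female CD-1 mice (~8-12 weeks, 20-28 g), habituated ≥48 h and fasted 24 h with water available. The [18F] tracer (>150 GBq/μmol at end of synthesis) was given in 200 μL saline into the tail vein of conscious animals. At each time point, n=4-5, mice were anaesthetised, blood and urine sampled, then killed by cervical dislocation. Organs were weighed and γ-counted, and values calculated as % ID/g wet tissue.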"}, "Liver": {"tested_on": "Liver", "assay": "Biodistribution in CD1 mouse liver assessed per gram of wet tissue at 400 to 600 kBq, iv after 60 mins post-injection by gamma counting", "format": "ADME, organism-based", "conditions": "in vivo, 1 h", "method_in_brief": "as §2"}, "Pancreas": {"tested_on": "Pancreas", "assay": "Biodistribution in CD1 mouse pancreas assessed per gram of wet tissue at 400 to 600 kBq, iv after 60 mins post-injection by gamma counting", "format": "ADME, organism-based", "conditions": "in vivo, 1 h", "method_in_brief": "as §2"}, "[2]": {"assay": "Biodistribution in CD1 mouse gonad assessed per gram of wet tissue at 400 to 600 kBq, iv after 60 mins post-injection by gamma counting", "format": "ADME, organism-based", "conditions": "in vivo, 1 h", "method_in_brief": "as §1"}, "Femur [3]": {"tested_on": "Femur", "assay": "Biodistribution in CD1 mouse femur assessed per gram of wet tissue at 400 to 600 kBq, iv after 60 mins post-injection by gamma counting", "format": "ADME, organism-based", "conditions": "in vivo, 1 h", "method_in_brief": "as §1"}, "Brain [4]": {"tested_on": "Brain", "assay": "Biodistribution in CD1 mouse brain assessed per gram of wet tissue at 400 to 600 kBq, iv after 120 mins post-injection by gamma counting", "format": "ADME, organism-based", "conditions": "in vivo, 2 h", "method_in_brief": "as §1"}, "Intestine [5]": {"tested_on": "Intestine", "assay": "Biodistribution in CD1 mouse intestine assessed per gram of wet tissue at 400 to 600 kBq, iv after 120 mins post-injection by gamma counting", "format": "ADME, organism-based", "conditions": "in vivo, 2 h", "method_in_brief": "as §1"}, "Kidney [6]": {"tested_on": "Kidney", "assay": "Biodistribution in CD1 mouse kidney assessed per gram of wet tissue at 400 to 600 kBq, iv after 120 mins post-injection by gamma counting", "format": "ADME, organism-based", "conditions": "in vivo, 2 h", "method_in_brief": "as §1"}, "[7]": {"assay": "Biodistribution in CD1 mouse adrenal gland assessed per gram of wet tissue at 400 to 600 kBq, iv after 120 mins post-injection by gamma counting", "format": "ADME, organism-based", "conditions": "in vivo, 2 h", "method_in_brief": "as §1"}, "Femur [8]": {"tested_on": "Femur", "assay": "Biodistribution in CD1 mouse femur assessed per gram of wet tissue at 400 to 600 kBq, iv after 120 mins post-injection by gamma counting", "format": "ADME, organism-based", "conditions": "in vivo, 2 h", "method_in_brief": "as §1"}, "Mus musculus": {"tested_on": "Mus musculus", "assay": "Plasma concentration in CD1 mouse assessed per gram of wet tissue at 400 to 600 kBq, iv after 60 mins post-injection by gamma counting in presence of 1 mg/kg, ip sigma 1/sigma 2 receptor antagonist haloperidol treated before compound addition", "format": "organism-based", "design": "route intravenous", "conditions": "in vivo, 1 h", "method_in_brief": "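Female CD-1 mice, fasted 24 h. […] Blood sampled and mice killed at 60 min pi. Samples weighed, γ-counted, %ID/g calculated. Compared with controls by two-tailed independent Student's t test.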"}, "Heart": {"tested_on": "Heart", "assay": "Biodistribution in CD1 mouse heart assessed per gram of wet tissue at 400 to 600 kBq, iv after 60 mins post-injection by gamma counting in presence of 1 mg/kg, ip sigma 1/sigma 2 receptor antagonist haloperidol treated before compound addition", "format": "organism-based", "design": "dose 1 mg/kg, route intravenous", "conditions": "in vivo, 1 h", "method_in_brief": "(§3)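 Blocking arm in fasted female CD-1 mice (n=5). […] Animals were killed at 60 min post-injection, and organs were weighed and γ-counted as % ID/g wet tissue. Percent change was taken against the 60 min control group, with two-tailed unpaired Student's t test.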"}, "Stomach": {"tested_on": "Stomach", "assay": "Biodistribution in CD1 mouse stomach assessed per gram of wet tissue at 400 to 600 kBq, iv after 60 mins post-injection by gamma counting in presence of 1 mg/kg, ip sigma 1/sigma 2 receptor antagonist haloperidol treated before compound addition", "format": "organism-based", "design": "route intravenous", "conditions": "in vivo, 1 h", "method_in_brief": "(§4)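 They were killed at 60 min pi, and organs were weighed and γ-counted as % ID/g wet tissue. Comparison with controls used Student's t test (independent, two-tailed).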"}, "Intestine [9]": {"tested_on": "Intestine", "assay": "Biodistribution in CD1 mouse intestine assessed per gram of wet tissue at 400 to 600 kBq, iv after 60 mins post-injection by gamma counting in presence of 1 mg/kg, ip sigma 1/sigma 2 receptor antagonist haloperidol treated before compound addition", "format": "organism-based", "design": "dose 1 mg/kg, route intravenous", "conditions": "in vivo, 1 h", "method_in_brief": "as §3"}, "Kidney [10]": {"tested_on": "Kidney", "assay": "Biodistribution in CD1 mouse kidney assessed per gram of wet tissue at 400 to 600 kBq, iv after 60 mins post-injection by gamma counting in presence of 1 mg/kg, ip sigma 1/sigma 2 receptor antagonist haloperidol treated before compound addition", "format": "organism-based", "design": "dose 1 mg/kg, route intravenous", "conditions": "in vivo, 1 h", "method_in_brief": "as §3"}, "[11]": {"assay": "Biodistribution in CD1 mouse thymus assessed per gram of wet tissue at 400 to 600 kBq, iv after 60 mins post-injection by gamma counting in presence of 1 mg/kg, ip sigma 1/sigma 2 receptor antagonist haloperidol treated before compound addition", "format": "organism-based", "design": "route intravenous", "conditions": "in vivo, 1 h", "method_in_brief": "as §4"}, "[12]": {"assay": "Biodistribution in CD1 mouse gonad assessed per gram of wet tissue at 400 to 600 kBq, iv after 60 mins post-injection by gamma counting in presence of 1 mg/kg, ip sigma 1/sigma 2 receptor antagonist haloperidol treated before compound addition", "format": "organism-based", "design": "dose 1 mg/kg, route intravenous", "conditions": "in vivo, 1 h", "method_in_brief": "as §3"}, "[13]": {"assay": "Ratio of drug level in cerebellum to plasma in CD1 mouse at 400 to 600 kBq, iv after 30 mins post-injection", "format": "ADME, organism-based", "method_in_brief": "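Female CD-1 mice (~8-12 weeks, 20-28 g), fasted 24 h with free water; 400-600 kBq tracer in 200 μL saline by tail vein into conscious animals. Killed at set times pi (n=4-5 per time); blood and organs weighed, γ-counted, expressed as % ID/g wet tissue; ratio from cerebellum and plasma uptake.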"}, "Spleen [14]": {"tested_on": "Spleen", "assay": "Drug uptake in CD1 mouse spleen at 400 to 600 kBq, iv after 120 mins post-injection by gamma counting relative to initial uptake", "format": "ADME, organism-based", "conditions": "in vivo, 2 h", "method_in_brief": "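Organ % ID/g was measured by γ-counting after tail-vein injection of 400-600 kBq [18F] tracer in saline to fasted female CD-1 mice (n=4-5 per time). The 120 min pi value is expressed relative to the initial (5 min pi) uptake.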"}, "Blood [15]": {"tested_on": "Blood", "assay": "Biodistribution in CD1 mouse blood assessed per gram of wet tissue at 400 to 600 kBq, iv after 5 mins post-injection by gamma counting", "format": "ADME, organism-based", "conditions": "in vivo", "method_in_brief": "as §1"}, "Spleen [16]": {"tested_on": "Spleen", "assay": "Biodistribution in CD1 mouse spleen assessed per gram of wet tissue at 400 to 600 kBq, iv after 5 mins post-injection by gamma counting", "format": "ADME, organism-based", "conditions": "in vivo", "method_in_brief": "as §2"}, "Muscle tissue": {"tested_on": "Muscle tissue", "assay": "Biodistribution in CD1 mouse muscle assessed per gram of wet tissue at 400 to 600 kBq, iv after 5 mins post-injection by gamma counting", "format": "ADME, organism-based", "conditions": "in vivo", "method_in_brief": "as §2"}, "Femur [17]": {"tested_on": "Femur", "assay": "Biodistribution in CD1 mouse femur assessed per gram of wet tissue at 400 to 600 kBq, iv after 5 mins post-injection by gamma counting", "format": "ADME, organism-based", "conditions": "in vivo", "method_in_brief": "as §1"}, "Blood [18]": {"tested_on": "Blood", "assay": "Biodistribution in CD1 mouse blood assessed per gram of wet tissue at 400 to 600 kBq, iv after 60 mins post-injection by gamma counting", "format": "ADME, organism-based", "conditions": "in vivo, 1 h", "method_in_brief": "as §1"}, "Cerebellum": {"tested_on": "Cerebellum", "assay": "Biodistribution in CD1 mouse cerebellum assessed per gram of wet tissue at 400 to 600 kBq, iv after 60 mins post-injection by gamma counting", "format": "ADME, organism-based", "conditions": "in vivo, 1 h", "method_in_brief": "as §1"}}}
{"smiles": "[18F]CCCC1OC2(CCN(Cc3ccccc3)CC2)c2ccccc21", "note": "(stereo unspecified)", "values": [{"measurement": "Drug uptake", "setting": "Brain [1]", "result": 2.27, "unit": "%ID"}, {"measurement": "Drug uptake", "setting": "Lung", "result": 4.64, "unit": "%ID"}, {"measurement": "Drug uptake", "setting": "Liver", "result": 3.24, "unit": "%ID"}, {"measurement": "Drug uptake", "setting": "Pancreas", "result": 8.92, "unit": "%ID"}, {"measurement": "Drug uptake", "setting": "[2]", "result": 4.22, "unit": "%ID"}, {"measurement": "Drug uptake", "setting": "Femur [3]", "result": 3.48, "unit": "%ID"}, {"measurement": "Drug uptake", "setting": "Brain [4]", "result": 2.14, "unit": "%ID"}, {"measurement": "Drug uptake", "setting": "Intestine [5]", "result": 9.03, "unit": "%ID"}, {"measurement": "Drug uptake", "setting": "Kidney [6]", "result": 3.68, "unit": "%ID"}, {"measurement": "Drug uptake", "setting": "[7]", "result": 5.86, "unit": "%ID"}, {"measurement": "Drug uptake", "setting": "Femur [8]", "result": 6.64, "unit": "%ID"}, {"measurement": "Drug uptake", "setting": "Mus musculus", "result": 0.63, "unit": "%ID"}, {"measurement": "Drug uptake", "setting": "Heart", "result": 1.09, "unit": "%ID"}, {"measurement": "Drug uptake", "setting": "Stomach", "result": 5.88, "unit": "%ID"}, {"measurement": "Drug uptake", "setting": "Intestine [9]", "result": 6.6, "unit": "%ID"}, {"measurement": "Drug uptake", "setting": "Kidney [10]", "result": 3.42, "unit": "%ID"}, {"measurement": "Drug uptake", "setting": "[11]", "result": 2.36, "unit": "%ID"}, {"measurement": "Drug uptake", "setting": "[12]", "result": 4.92, "unit": "%ID"}, {"measurement": "Kp at 0.5 h", "setting": "[13]", "result": 3.86}, {"measurement": "Drug uptake", "setting": "Spleen [14]", "result": "> 70", "unit": "%"}, {"measurement": "Drug uptake", "setting": "Blood [15]", "result": 1.44, "unit": "%ID"}, {"measurement": "Drug uptake", "setting": "Spleen [16]", "result": 4.51, "unit": "%ID"}, {"measurement": "Drug uptake", "setting": "Muscle tissue", "result": 2.18, "unit": "%ID"}, {"measurement": "Drug uptake", "setting": "Femur [17]", "result": 2.17, "unit": "%ID"}, {"measurement": "Drug uptake", "setting": "Blood [18]", "result": 0.37, "unit": "%ID"}, {"measurement": "Drug uptake", "setting": "Cerebellum", "result": 2.99, "unit": "%ID"}]}
